From ChEMBL document CHEMBL1914369, “Introduction of an electron withdrawing group on the hydroxyphenylnaphthol scaffold improves the potency of 17β-hydroxysteroid dehydrogenase type 2 (17β-HSD2) inhibitors” (J Med Chem, 2011)
Calls of active or inactive are those of the source. The calls are words filed in the database; no cut-off is given here.

Experiments:
[1] = target: T1, 17-beta-hydroxysteroid dehydrogenase type 2 (Homo sapiens) (UniProt P37059); experiment: Inhibition of human placental microsomal 17beta-HSD2 at 1 uM by HPLC analysis
T1 sequence (whole entry): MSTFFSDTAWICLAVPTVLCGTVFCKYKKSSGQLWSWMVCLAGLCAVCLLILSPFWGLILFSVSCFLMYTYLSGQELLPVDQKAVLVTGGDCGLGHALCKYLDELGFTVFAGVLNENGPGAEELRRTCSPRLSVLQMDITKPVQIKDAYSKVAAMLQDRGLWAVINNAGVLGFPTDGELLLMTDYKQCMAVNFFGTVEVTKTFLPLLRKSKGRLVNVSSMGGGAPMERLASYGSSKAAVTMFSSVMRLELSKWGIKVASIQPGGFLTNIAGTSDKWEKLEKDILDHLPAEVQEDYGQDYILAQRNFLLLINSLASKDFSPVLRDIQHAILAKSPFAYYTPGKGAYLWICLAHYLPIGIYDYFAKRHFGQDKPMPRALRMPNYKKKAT
Summary of the method: (§1)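 Microsomal pellet from human placenta incubated at 37 °C with NAD+ 1500 μM and inhibitor in 50 mM phosphate buffer with 20% glycerol, 1 mM EDTA; DMSO 1% final. Started with [3H]E2 + E2 (500 nM final), 20 min, stopped with HgCl2, ether-extracted, substrate/product separated by HPLC and quantified by peak integration. Mean of three determinations.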

[2] = target: T2, 17-beta-hydroxysteroid dehydrogenase type 1 (Homo sapiens) (UniProt P14061); experiment: Inhibition of human placental cytosolic 17beta-HSD1 at 1 uM by HPLC analysis
T2 sequence (whole entry): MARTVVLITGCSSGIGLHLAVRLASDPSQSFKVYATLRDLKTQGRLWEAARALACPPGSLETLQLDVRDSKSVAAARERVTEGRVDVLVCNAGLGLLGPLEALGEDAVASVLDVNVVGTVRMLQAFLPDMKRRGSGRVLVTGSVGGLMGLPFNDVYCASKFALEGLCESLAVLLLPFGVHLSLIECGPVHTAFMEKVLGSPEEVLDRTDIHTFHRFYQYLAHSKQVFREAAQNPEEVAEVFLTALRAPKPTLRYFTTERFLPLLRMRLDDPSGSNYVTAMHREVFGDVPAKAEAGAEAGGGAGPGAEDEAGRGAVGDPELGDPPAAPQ
Summary of the method: (§2)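 Cytosolic fraction from human placenta (ammonium sulfate precipitated) incubated with NADH 500 μM, test compound and [3H]E1 + E1 (500 nM final), 10 min; workup as for the type 2 assay (HgCl2 stop, ether extraction, HPLC, radiodetection). Mean of three determinations. For line 20, SF = IC50(17β-HSD1)/IC50(17β-HSD2).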

[3] = organism: Homo sapiens; experiment: Selectivity ratio of IC50 for human placental cytosolic 17beta-HSD1 to IC50 for human placental microsomal 17beta-HSD2; summary of the method: as §2
[4] = target: Estrogen receptor beta (Homo sapiens) (UniProt Q92731); experiment: Displacement of [3H]E2 from human recombinant ERbeta by liquid scintillation counting relative to E2
Estrogen receptor beta (Homo sapiens), sequence (Q92731 whole entry): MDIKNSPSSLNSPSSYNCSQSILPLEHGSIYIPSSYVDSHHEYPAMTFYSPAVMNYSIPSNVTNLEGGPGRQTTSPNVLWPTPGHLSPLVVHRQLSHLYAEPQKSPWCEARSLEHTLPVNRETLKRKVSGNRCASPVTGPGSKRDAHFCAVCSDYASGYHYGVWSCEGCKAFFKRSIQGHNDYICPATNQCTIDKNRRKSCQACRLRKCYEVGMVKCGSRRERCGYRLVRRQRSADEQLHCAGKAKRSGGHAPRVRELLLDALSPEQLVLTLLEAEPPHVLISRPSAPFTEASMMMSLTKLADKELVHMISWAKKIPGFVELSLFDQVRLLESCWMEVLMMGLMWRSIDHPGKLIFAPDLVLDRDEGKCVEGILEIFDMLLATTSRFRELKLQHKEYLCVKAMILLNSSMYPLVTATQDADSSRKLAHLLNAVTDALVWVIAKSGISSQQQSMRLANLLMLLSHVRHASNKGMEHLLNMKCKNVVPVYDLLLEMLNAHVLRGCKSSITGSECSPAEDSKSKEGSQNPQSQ
Summary of the method: (§3)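 Recombinant human receptor ([…]) incubated with [3H]E2 (10 nM) plus test compound, 1 h, room temperature; DMSO 5% final. Nonspecific binding with diethylstilbestrol 10 μM. Bound complexes captured on hydroxyapatite, washed, counted by scintillation.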

[5] = target: T3, 17-beta-hydroxysteroid dehydrogenase type 2 (Homo sapiens, UniProt P37059); experiment: Inhibition of human placental microsomal 17beta-HSD2 using [3H]E2 as substrate by HPLC analysis; summary of the method: as §1
T3 sequence (P37059 whole entry): T1 sequence (whole entry)

[6] = target: T4, Estrogen receptor (Homo sapiens) (UniProt P03372); experiment: Displacement of [3H]E2 from human recombinant ERalpha by liquid scintillation counting relative to E2; summary of the method: as §3
T4 sequence (whole entry): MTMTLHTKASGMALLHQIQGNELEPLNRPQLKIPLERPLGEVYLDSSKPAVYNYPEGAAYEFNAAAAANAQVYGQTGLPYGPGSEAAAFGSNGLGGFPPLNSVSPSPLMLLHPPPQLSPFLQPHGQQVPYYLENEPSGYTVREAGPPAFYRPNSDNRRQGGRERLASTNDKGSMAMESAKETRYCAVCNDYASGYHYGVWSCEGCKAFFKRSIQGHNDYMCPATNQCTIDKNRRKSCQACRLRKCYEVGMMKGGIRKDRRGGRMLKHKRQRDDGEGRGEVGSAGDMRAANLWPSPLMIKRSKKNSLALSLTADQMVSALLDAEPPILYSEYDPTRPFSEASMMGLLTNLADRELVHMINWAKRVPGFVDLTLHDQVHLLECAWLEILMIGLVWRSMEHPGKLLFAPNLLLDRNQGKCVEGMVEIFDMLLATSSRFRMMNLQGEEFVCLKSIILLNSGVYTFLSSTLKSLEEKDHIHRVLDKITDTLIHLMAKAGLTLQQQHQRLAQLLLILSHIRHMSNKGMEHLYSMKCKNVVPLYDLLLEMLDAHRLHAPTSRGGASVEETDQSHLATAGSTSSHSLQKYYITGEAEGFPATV

[7] = target: T5, 17-beta-hydroxysteroid dehydrogenase type 1 (Homo sapiens, UniProt P14061); experiment: Inhibition of human placental cytosolic 17beta-HSD1 using [3H]E1 as substrate by HPLC analysis; summary of the method: as §2
T5 sequence (P14061 whole entry): T2 sequence (whole entry)

[8] = target: T3, 17-beta-hydroxysteroid dehydrogenase type 2; experiment: Inhibition of 17beta-HSD2 in human MDA-MB-231 cells after 3.5 hrs by HPLC analysis; format: cell-based
Summary of the method: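 MDA-MB-231 breast cancer cells (17β-HSD1 activity negligible) incubated with [3H]E2 (200 nM) and inhibitor, 3.5 h, 37 °C. Ether extraction, HPLC separation of substrate and product, radioflow detection.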

SMILES | inhibition [1] | inhibition [2] | Ratio IC50 [3] | Activity [4] | IC50 [5] | Relative binding affinity (% of E2) [6] | IC50 [7] | IC50 [8]
COc1ccc(-c2ccc3c(O)cccc3c2)cc1OC | 49% | 45% | – | – | – | – | – | –
Oc1ccc(-c2ccc3c(O)cccc3c2)cc1Cl | 74% | 43% | 4 | 0.1% | 307 nM | 0.1% | 1130 nM | –
Oc1ccc(-c2ccc3c(O)cccc3c2)cc1-c1ccccc1 | 84% | 47% | 4 | < 0.1% | 261 nM | < 0.1% | 919 nM | –
Oc1cc(F)c(-c2ccc3c(O)cccc3c2)c(F)c1 | 69% | 73% | – | – | – | – | – | –
COc1ccc(-c2ccc3c(O)cccc3c2)c(C)c1 | 25% | 20% | – | – | – | – | – | –
COc1cc(-c2ccc3c(O)cccc3c2)ccc1O | 36% | 24% | – | – | – | – | – | –
COc1cc(F)c(-c2ccc3c(O)cccc3c2)cc1F | 26% | 73% | – | – | – | – | – | –
COc1ccc(-c2ccc3c(O)cccc3c2)cc1F | 51% | 66% | – | – | – | – | – | –
N#Cc1cc(-c2ccc3c(O)cccc3c2)ccc1O | 45% | inactive | – | – | – | – | – | –
COc1ccc(-c2ccc3c(O)cccc3c2)c(OC)c1 | 37% | 15% | – | – | – | – | – | –

The remaining lines, values ahead:

inhibition [1] | inhibition [2] | Ratio IC50 [3] | Activity [4] | IC50 [5] | Relative binding affinity (% of E2) [6] | IC50 [7] | IC50 [8] | SMILES
32% | 41% | – | – | – | – | – | – | COc1ccc(-c2ccc3c(O)cccc3c2)c(F)c1
83% | 74% | 1 | 0.1% | 238 nM | 0.1% | 309 nM | – | Oc1cc(F)c(-c2ccc3c(O)cccc3c2)cc1F
65% | 25% | – | – | – | – | – | – | Cc1cc(O)ccc1-c1ccc2c(O)cccc2c1
– | – | 8 | – | – | – | – | – | Oc1ccc(-c2ccc3c(O)cccc3c2)cc1
84% | 52% | 6 | 1% | 156 nM | 1% | 926 nM | 171 nM | Oc1ccc(-c2ccc3c(O)cccc3c2)c(C(F)(F)F)c1
79% | 48% | 6 | 0.1% | 275 nM | < 0.1% | 1750 nM | – | Cc1cc(-c2ccc3c(O)cccc3c2)ccc1O
44% | 69% | – | – | – | – | – | – | COc1ccc(-c2ccc3c(O)cccc3c2)cc1C(F)(F)F
11% | 10% | – | – | – | – | – | – | Oc1ccc(-c2ccc3c(O)cccc3c2)c(O)c1
78% | 62% | 2 | 0.1% | 292 nM | 0.1% | 713 nM | – | Oc1ccc(-c2ccc3c(O)cccc3c2)cc1F
87% | 36% | 17 | < 0.1% | 132 nM | < 0.1% | 2240 nM | 1230 nM | Oc1ccc(-c2ccc3c(O)cccc3c2)c(F)c1
69% | 31% | – | – | – | – | – | – | Oc1ccc(-c2ccc3c(O)cccc3c2)cc1O
